Experimental data as given in ChEMBL document CHEMBL1148022, “Discovery of new C3aR ligands. Part 2: amino-piperidine derivatives” (Bioorg Med Chem Lett, 2007).
The source made the active and inactive calls. No cut-off for these calls is given here.

Columns and labels:
[1] = molecular target: T1, C3a anaphylatoxin chemotactic receptor (Homo sapiens, UniProt Q16581); test: (§1) Displacement of [125I]C3a from human C3a receptor expressed in HMC1 cells co-expressing aequorin; format: cell-based
T1 sequence (Q16581 whole entry): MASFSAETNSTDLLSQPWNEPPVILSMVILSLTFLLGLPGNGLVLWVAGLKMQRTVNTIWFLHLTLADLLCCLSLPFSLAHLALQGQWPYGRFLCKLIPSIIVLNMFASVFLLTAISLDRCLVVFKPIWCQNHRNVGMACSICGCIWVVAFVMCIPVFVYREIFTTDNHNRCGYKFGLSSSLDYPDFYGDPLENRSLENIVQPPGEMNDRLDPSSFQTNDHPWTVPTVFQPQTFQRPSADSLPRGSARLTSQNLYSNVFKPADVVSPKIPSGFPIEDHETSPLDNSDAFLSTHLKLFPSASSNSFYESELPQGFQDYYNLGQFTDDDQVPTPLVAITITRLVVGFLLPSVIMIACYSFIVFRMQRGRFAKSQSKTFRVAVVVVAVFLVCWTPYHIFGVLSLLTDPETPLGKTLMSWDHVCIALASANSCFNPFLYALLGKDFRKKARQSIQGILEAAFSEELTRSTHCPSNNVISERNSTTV
How it was run: (§2)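 Scintillation proximity assay used wheat germ agglutinin beads and membranes from HMC-1 cells co-expressing Aequorin and human C3aR. Test compound was added at various concentrations with 0.02 nM ¹²⁵I-C3a in 50 mM Tris/2 mM MgCl₂/0.5% BSA. Non-specific binding was defined with 1 nM C3a. Plates were incubated 3 h at rt and read by scintillation counting. Values are means of three experiments.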

[2] = Clearance in rat microsomes; format: ADME, Liver, Microsome
Hepatocyte = test: Clearance in rat hepatocytes; format: ADME, cell-based, Liver
[3] = Permeability across Caco-2 cells; format: ADME, cell-based; details: human, read-out: permeability
[4] = Oral bioavailability in rat at 1 mg/kg; format: ADME, organism-based; details: in vivo
How it was run: (§3)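 Male rats received a single oral or iv dose of 1 mg/kg.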

[5] = Elimination half life in rat at 1 mg/kg, iv and 1 mg/kg, po; format: ADME, organism-based; details: in vivo; how it was run: as §3
[6] = molecular target: T1, C3a anaphylatoxin chemotactic receptor; test: Antagonist activity at human C3a receptor expressed in HMC1 cells co-expressing aequorin; format: functional, cell-based
How it was run: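 Aequorin/human C3aR HMC-1 cells were loaded with coelenterazine for 2 h. They were then plated and pre-treated with compound dilutions for 1 h at 37 °C, 1% DMSO. C3a agonist was then injected at 5 nM final. Light emission was the read-out.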

[7] = molecular target: T1, C3a anaphylatoxin chemotactic receptor; test: Agonist activity at human C3a receptor expressed in HMC1 cells co-expressing aequorin; format: functional, cell-based
How it was run: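 They were then diluted fourfold and held 1 h at 37 °C. Compound was injected at 1% DMSO final. Luminescence was recorded for 30 s right after injection. Maximal signal was set with 50 nM C3a.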

[8] = molecular target: T2, C3a anaphylatoxin chemotactic receptor (Homo sapiens) (UniProt Q16581); test: as §1; format: cell-based; how it was run: as §2
T2 sequence (whole entry): T1 sequence (Q16581 whole entry)

CL [2] | bioavailability [4] | half-life [5] | Structure (SMILES) | IC50 [1] | other results
 |  |  | CC1(C)CC(C(C(=O)NC2CCN(C(=O)CCc3cccnc3)CC2)c2ccccc2)CC(C)(C)C1 (stereo not drawn) | 63100 nM | 
 |  |  | Cc1ccc(C(C(=O)NC2CCN(C(=O)CCc3cccnc3)CC2)C2CCCCC2)cc1 (stereo not drawn) | 794 nM | 
500 µL/min | 5% | 6 min | O=C(NC1CCN(C(=O)CCc2cccnc2)CC1)C(c1ccccc1)c1ccccc1 | 12600 nM | CL (Hepatocyte): 21 µL/min; Papp [3]: 8.5 ×10⁻⁶ cm/s; IC50 [6]: 3160 nM
585 µL/min | 9% | 30 min | O=C(NC1CCN(C(=O)CCc2cccnc2)CC1)C(c1ccc2ccccc2c1)C1CCCCC1 (stereo not drawn) | 794 nM | EC50 [7]: 1580 nM
 |  |  | O=C(NC1CCN(C(=O)CCc2cccnc2)CC1)C(c1ccc([N+](=O)[O-])cc1)C1CCCCC1 (stereo not drawn) | 316 nM | 
 |  |  | O=C(NC1CCN(C(=O)CCc2cccnc2)CC1)C(c1ccccc1)C1CCCC1 (stereo not drawn) | 794 nM | 
 |  |  | O=C(NC1CCN(C(=O)CCc2cccnc2)CC1)C1c2cc(Cl)ccc2Oc2ccc(Cl)cc21 | 1580 nM | IC50 [6]: 631 nM
 |  |  | O=C(NC1CCN(C(=O)CCc2ccncc2)CC1)C1c2cc(Cl)ccc2Oc2ccc(Cl)cc21 |  | Log IC50 [8]: inactive
 |  |  | Cc1ccccc1C(C(=O)NC1CCN(C(=O)CCc2cccnc2)CC1)C1CCCCC1 (stereo not drawn) | 2510 nM | 
 |  |  | O=C(NC1CCN(C(=O)CCc2ccccc2F)CC1)C(c1ccccc1)C1CCCCC1 (stereo not drawn) | 2000 nM | 
 |  |  | O=C(NC1CCN(C(=O)CCc2cccnc2)CC1)/C(=C/C1CCCCC1)c1ccccc1 | 25100 nM | 
782 µL/min | 0% | 18 min | O=C(NC1CCN(C(=O)CCc2ccc(F)nc2)CC1)C(c1ccccc1)C1CCCCC1 (stereo not drawn) | 1260 nM | Papp [3]: 19 ×10⁻⁶ cm/s
 |  |  | O=C(NC1CCN(C(=O)/C=C/c2ccccc2F)CC1)C(c1ccccc1)C1CCCCC1 (stereo not drawn) | 12600 nM | 
 |  |  | O=C(NC1CCN(C(=O)CCc2cccnc2)CC1)C(c1ccccc1)C1CC=CC1 (stereo not drawn) | 3160 nM | 
609 µL/min | 0% | 18 min | O=C(NC1CCN(C(=O)CCc2cccnc2)CC1)C(c1cc(F)c(F)c(F)c1)C1CCCCC1 (stereo not drawn) | 100 nM | CL (Hepatocyte): 17 µL/min; EC50 [7]: 794 nM
 |  |  | COc1ncccc1CCC(=O)N1CCC(NC(=O)C(c2ccccc2)C2CCCCC2)CC1 (stereo not drawn) | 15800 nM | 
170 µL/min | 2% | 18 min | O=C(NC1CCN(C(=O)CCc2cccnc2)CC1)C(c1ccccc1)C1CCC(F)(F)CC1 (stereo not drawn) | 631 nM | Papp [3]: 16 ×10⁻⁶ cm/s
 |  |  | O=C(NC1CCN(C(=O)CCc2cccnc2)CC1)C(c1ccsc1)C1CCCCC1 (stereo not drawn) | 200 nM | 

CL [2] | bioavailability [4] | half-life [5] | Structure (SMILES) | IC50 [1] | other results
500 µL/min | 1% | 42 min | O=C(NC1CCN(C(=O)CCc2cccnc2)CC1)C(CC1CCCCC1)c1ccccc1 (stereo not drawn) | 794 nM | CL (Hepatocyte): 44 µL/min
 |  |  | CC1(C)CCC(C(C(=O)NC2CCN(C(=O)CCc3cccnc3)CC2)c2ccccc2)CC1 (stereo not drawn) | 1000 nM | 
175 µL/min | 0% | 24 min | O=C(NC1CCN(C(=O)CCc2cccnc2)CC1)C(c1ccc(Cl)cc1)c1ccc(Cl)cc1 | 20000 nM | Papp [3]: 6.3 ×10⁻⁶ cm/s
 |  |  | O=C(NC1CCN(C(=O)CCc2cccnc2)CC1)C(c1ccc(F)cc1)C1CCCCC1 (stereo not drawn) | 158 nM | 
175 µL/min | 3% | 18 min | Cc1cncc(/C=C/C(=O)N2CCC(NC(=O)C(c3ccccc3)C3CCCCC3)CC2)c1 (stereo not drawn) | 50100 nM | CL (Hepatocyte): 21 µL/min; Papp [3]: 7.9 ×10⁻⁶ cm/s
 |  |  | O=C(NC1CCN(C(=O)CCc2ccccn2)CC1)C1c2cc(Cl)ccc2Oc2ccc(Cl)cc21 |  | Log IC50 [8]: inactive
238 µL/min | 7% | 18 min | O=C(NC1CCN(C(=O)/C=C/c2cccnc2)CC1)C(c1ccccc1)C1CCCCC1 (stereo not drawn) | 1000 nM | CL (Hepatocyte): 26 µL/min; Papp [3]: 8.5 ×10⁻⁶ cm/s
500 µL/min | 0% | 18 min | O=C(NC1CCN(C(=O)CCc2cccnc2)CC1)C(c1ccc(Cl)cc1)C1CCCCC1 (stereo not drawn) | 200 nM | CL (Hepatocyte): 28 µL/min; Papp [3]: 10 ×10⁻⁶ cm/s
 |  |  | O=C(NC1CCN(C(=O)CCc2cccnc2)CC1)C(c1ccccc1)C1CCCCC1 (single isomer, unassigned; epimer A) | 5010 nM | 
500 µL/min | 5% | 12 min | O=C(NC1CCN(C(=O)CCc2cccnc2)CC1)C(c1ccccc1)C1CCCCC1 (stereo not drawn) | 794 nM | CL (Hepatocyte): 33 µL/min; Papp [3]: 12 ×10⁻⁶ cm/s; EC50 [7]: 2000 nM
 |  |  | Cc1cccc(C(C(=O)NC2CCN(C(=O)CCc3cccnc3)CC2)C2CCCCC2)c1 (stereo not drawn) | 79.4 nM | 
 |  |  | O=C(NC1CCN(C(=O)Cc2cccc(F)c2F)CC1)C(c1ccccc1)C1CCCCC1 (stereo not drawn) | 10000 nM | 
675 µL/min | 6% | 12 min | O=C(NC1CCN(C(=O)CCc2cccnc2)CC1)C(C1CCCCC1)C1CCCCC1 | 1000 nM | 
 |  |  | O=C(NC1CCN(C(=O)CCc2cccnc2)CC1)C1c2ccccc2Cc2ccccc21 | 79400 nM | 
 |  |  | O=C(NC1CCN(C(=O)CCc2cccnc2F)CC1)C(c1ccccc1)C1CCCCC1 (stereo not drawn) | 31.6 nM | EC50 [7]: 200 nM
 |  |  | Cc1cc(C)cc(C(C(=O)NC2CCN(C(=O)CCc3cccnc3)CC2)C2CCCCC2)c1 (stereo not drawn) | 126 nM | 
 |  |  | O=C(NC1CCN(C(=O)CCc2cccnc2)CC1)C(c1ccccc1)C1CCCCC1 (single isomer, unassigned; epimer B) | 316 nM | 
 |  |  | COc1ccc(C(C(=O)NC2CCN(C(=O)CCc3cccnc3)CC2)C2CCCCC2)cc1 (stereo not drawn) | 631 nM | 
